For assay [1], the target named is Serine/threonine-protein kinase Chk2 (Homo sapiens, UniProt O96017). As to the kind of experiment: Inhibition of CHK2 at 30 uM by microfluidic mobility shift assay. In a few lines: (§1)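 Single-concentration screen, singlicate, 30 uM final (diluted from 1 mM DMSO solutions), fluorescently tagged peptide substrate appropriate to each kinase, ATP at apparent Km for each protein. Phosphorylated and unphosphorylated peptides separated electrophoretically; conversion is the phosphorylated peak area over the sum of both peaks. No-inhibitor and no-ATP controls; H89 reference on each plate.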

For assay [2], the target named is MAP kinase-activated protein kinase 2 (Homo sapiens, UniProt P49137). As to the kind of experiment: Inhibition of MAPKAPK2 at 30 uM by microfluidic mobility shift assay. In a few lines:
as §1

Assay [3] deals with Mitogen-activated protein kinase 1 (Homo sapiens) (UniProt P28482). As to the kind of experiment: Inhibition of ERK2 at 30 uM by microfluidic mobility shift assay. A digest of the protocol:
as §1

In assay [4] the target is RAC-beta serine/threonine-protein kinase (Homo sapiens) (UniProt P31751). The assay can be described thus: Inhibition of AKT2 at 30 uM by microfluidic mobility shift assay. A digest of the protocol: as §1
Chain of RAC-beta serine/threonine-protein kinase (Homo sapiens) (P31751 whole entry): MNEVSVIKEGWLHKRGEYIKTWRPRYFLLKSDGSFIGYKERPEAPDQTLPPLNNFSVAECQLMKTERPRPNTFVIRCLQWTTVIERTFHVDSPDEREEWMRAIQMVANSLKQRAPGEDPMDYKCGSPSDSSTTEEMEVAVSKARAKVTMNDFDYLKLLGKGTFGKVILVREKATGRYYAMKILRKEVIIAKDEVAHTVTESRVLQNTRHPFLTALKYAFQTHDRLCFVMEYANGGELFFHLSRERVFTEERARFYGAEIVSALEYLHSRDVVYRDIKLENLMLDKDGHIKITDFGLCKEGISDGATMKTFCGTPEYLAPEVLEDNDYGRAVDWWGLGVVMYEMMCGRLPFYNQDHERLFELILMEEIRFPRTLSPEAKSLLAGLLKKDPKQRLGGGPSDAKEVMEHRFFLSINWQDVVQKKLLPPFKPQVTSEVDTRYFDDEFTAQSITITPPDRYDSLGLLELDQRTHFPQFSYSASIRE
Assay [5] addresses Tyrosine-protein kinase Lck (Homo sapiens, UniProt P06239). The assay can be described thus: Inhibition of LCK at 30 uM by microfluidic mobility shift assay. A digest of the protocol:
as §1

The target of assay [6] is T1, MAP kinase-activated protein kinase 5 (Homo sapiens) (UniProt Q8IW41).
T1 sequence (whole entry): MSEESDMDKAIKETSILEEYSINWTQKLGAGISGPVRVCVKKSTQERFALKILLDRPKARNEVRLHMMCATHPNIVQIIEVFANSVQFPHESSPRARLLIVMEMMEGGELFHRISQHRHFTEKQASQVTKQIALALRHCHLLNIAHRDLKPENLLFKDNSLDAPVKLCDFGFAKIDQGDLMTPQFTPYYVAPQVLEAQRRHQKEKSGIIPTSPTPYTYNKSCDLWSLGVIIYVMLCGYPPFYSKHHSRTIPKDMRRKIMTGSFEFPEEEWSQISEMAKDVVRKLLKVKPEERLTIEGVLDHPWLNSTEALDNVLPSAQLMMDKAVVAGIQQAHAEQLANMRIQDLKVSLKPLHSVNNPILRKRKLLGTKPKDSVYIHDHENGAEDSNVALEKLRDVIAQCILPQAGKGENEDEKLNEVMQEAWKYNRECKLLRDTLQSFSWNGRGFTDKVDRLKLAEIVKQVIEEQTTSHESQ
As to the kind of experiment: Inhibition of PRAK1 at 30 uM by microfluidic mobility shift assay. A digest of the protocol:
as §1

Assay [7] concerns the target Glycogen synthase kinase-3 beta (Homo sapiens) (UniProt P49841). The assay can be described thus: Inhibition of GSK3B at 30 uM by microfluidic mobility shift assay. A digest of the protocol: as §1
Assay [8] has as its target T2, Aurora kinase A (Homo sapiens) (UniProt O14965).
T2 sequence (whole entry): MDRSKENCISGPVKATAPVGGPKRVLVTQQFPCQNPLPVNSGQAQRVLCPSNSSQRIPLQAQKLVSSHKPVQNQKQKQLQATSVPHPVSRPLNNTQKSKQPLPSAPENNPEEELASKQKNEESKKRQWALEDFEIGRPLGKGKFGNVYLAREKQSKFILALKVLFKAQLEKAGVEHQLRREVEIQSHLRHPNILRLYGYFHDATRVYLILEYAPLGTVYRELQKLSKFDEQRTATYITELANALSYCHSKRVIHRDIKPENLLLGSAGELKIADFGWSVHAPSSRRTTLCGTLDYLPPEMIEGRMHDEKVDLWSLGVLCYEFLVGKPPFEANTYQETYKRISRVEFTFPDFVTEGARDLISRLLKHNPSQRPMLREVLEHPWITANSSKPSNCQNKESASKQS
The assay can be described thus: Inhibition of AurA at 30 uM by microfluidic mobility shift assay. A digest of the protocol:
as §1

Assay [9] deals with Tyrosine-protein kinase Lyn (Homo sapiens, UniProt P07948). As to the kind of experiment: Inhibition of LYN at 30 uM by microfluidic mobility shift assay. A digest of the protocol: as §1
Chain of Tyrosine-protein kinase Lyn (P07948 2-512 limits assumed): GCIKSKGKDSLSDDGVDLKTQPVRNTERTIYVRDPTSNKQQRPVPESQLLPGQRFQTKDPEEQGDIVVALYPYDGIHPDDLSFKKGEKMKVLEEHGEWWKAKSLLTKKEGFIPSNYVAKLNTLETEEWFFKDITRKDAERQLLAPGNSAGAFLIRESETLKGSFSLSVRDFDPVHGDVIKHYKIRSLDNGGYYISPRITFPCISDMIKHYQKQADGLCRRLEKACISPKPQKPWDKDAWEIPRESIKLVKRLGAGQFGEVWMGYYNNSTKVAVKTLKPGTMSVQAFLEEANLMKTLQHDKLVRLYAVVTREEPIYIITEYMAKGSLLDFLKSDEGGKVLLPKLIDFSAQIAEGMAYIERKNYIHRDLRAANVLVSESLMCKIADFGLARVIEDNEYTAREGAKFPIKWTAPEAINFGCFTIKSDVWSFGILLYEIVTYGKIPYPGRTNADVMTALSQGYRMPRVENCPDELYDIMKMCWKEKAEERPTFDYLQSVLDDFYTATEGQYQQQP
Assay [10] addresses Mitogen-activated protein kinase 3 (Homo sapiens) (UniProt P27361). As to the kind of experiment: Inhibition of ERK1 at 30 uM by microfluidic mobility shift assay. A digest of the protocol:
as §1

For assay [11], the target named is Tyrosine-protein kinase Fyn (Homo sapiens, UniProt P06241). As to the kind of experiment: Inhibition of FYN at 30 uM by microfluidic mobility shift assay. A digest of the protocol: as §1
Assay [12] deals with Insulin receptor (Homo sapiens) (UniProt P06213). As to the kind of experiment: Inhibition of INSR at 30 uM by microfluidic mobility shift assay. In a few lines:
as §1

In assay [13] the target is RAC-alpha serine/threonine-protein kinase (Homo sapiens) (UniProt P31749). The assay can be described thus: Inhibition of AKT1 at 30 uM by microfluidic mobility shift assay. In a few lines: as §1
Chain of RAC-alpha serine/threonine-protein kinase (Homo sapiens) (P31749 whole entry): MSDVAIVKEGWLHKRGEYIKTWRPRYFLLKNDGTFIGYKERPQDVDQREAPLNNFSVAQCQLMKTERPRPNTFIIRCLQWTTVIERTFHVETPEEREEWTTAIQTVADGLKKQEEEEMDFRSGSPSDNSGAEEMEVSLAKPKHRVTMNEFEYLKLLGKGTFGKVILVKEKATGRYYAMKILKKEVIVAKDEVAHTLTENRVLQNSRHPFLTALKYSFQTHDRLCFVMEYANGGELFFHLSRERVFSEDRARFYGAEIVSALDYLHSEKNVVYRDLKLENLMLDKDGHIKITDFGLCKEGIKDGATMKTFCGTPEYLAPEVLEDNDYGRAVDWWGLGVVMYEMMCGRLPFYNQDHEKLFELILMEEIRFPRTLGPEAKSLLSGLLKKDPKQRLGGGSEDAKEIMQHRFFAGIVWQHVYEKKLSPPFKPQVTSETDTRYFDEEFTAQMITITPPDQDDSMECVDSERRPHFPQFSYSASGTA
The target in assay [14] is T3, Protein kinase C zeta type (Homo sapiens) (UniProt Q05513).
T3 sequence (whole entry): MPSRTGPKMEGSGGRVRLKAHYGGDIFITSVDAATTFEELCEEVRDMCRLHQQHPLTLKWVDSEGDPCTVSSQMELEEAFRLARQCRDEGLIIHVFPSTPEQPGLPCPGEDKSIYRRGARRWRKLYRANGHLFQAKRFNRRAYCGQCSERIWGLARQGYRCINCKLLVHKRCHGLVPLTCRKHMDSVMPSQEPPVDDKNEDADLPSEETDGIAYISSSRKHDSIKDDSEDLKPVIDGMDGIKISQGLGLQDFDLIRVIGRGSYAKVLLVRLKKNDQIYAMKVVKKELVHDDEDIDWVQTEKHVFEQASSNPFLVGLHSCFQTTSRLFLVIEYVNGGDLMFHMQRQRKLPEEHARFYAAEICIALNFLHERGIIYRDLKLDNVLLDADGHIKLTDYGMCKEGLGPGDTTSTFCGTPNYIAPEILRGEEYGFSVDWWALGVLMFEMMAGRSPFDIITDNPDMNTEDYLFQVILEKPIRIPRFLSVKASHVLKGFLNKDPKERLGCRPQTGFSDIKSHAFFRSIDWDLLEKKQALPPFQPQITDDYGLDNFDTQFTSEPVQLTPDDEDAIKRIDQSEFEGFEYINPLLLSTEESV
As to the kind of experiment: Inhibition of PKCz at 30 uM by microfluidic mobility shift assay. In a few lines:
as §1

Assay [15] deals with Ribosomal protein S6 kinase alpha-1 (Homo sapiens) (UniProt Q15418). The assay can be described thus: Inhibition of RSK1 at 30 uM by microfluidic mobility shift assay. In a few lines: as §1
For assay [16], the target named is T4, Serine/threonine-protein kinase Chk1 (Homo sapiens) (UniProt O14757).
T4 sequence (whole entry): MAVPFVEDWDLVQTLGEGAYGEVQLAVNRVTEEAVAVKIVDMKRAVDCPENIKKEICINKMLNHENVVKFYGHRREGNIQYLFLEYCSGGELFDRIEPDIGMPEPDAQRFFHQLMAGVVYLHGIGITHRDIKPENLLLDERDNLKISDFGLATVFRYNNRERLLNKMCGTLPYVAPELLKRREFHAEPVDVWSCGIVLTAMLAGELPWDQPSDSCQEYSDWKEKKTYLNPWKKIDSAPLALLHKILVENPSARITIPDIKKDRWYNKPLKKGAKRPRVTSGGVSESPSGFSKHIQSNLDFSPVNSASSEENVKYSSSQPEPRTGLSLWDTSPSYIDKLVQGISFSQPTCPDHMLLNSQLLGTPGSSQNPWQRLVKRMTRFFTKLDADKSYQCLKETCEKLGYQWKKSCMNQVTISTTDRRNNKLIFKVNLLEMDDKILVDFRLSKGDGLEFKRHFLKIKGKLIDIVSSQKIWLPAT
As to the kind of experiment: Inhibition of CHK1 at 30 uM by microfluidic mobility shift assay. In a few lines: as §1

Chain of Glycogen synthase kinase-3 beta (Homo sapiens) (P49841 whole entry, looked up): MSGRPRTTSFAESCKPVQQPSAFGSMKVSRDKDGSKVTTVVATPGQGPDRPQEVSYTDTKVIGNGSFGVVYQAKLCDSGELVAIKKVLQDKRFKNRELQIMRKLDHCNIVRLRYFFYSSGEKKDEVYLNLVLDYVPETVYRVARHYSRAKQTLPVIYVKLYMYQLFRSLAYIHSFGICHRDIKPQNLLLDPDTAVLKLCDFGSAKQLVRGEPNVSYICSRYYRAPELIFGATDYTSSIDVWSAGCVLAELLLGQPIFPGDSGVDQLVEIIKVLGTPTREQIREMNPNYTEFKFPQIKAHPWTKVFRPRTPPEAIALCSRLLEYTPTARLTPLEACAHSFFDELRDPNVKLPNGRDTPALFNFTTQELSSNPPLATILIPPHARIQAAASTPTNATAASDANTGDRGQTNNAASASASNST
Chain of Mitogen-activated protein kinase 1 (Homo sapiens) (P28482 whole entry): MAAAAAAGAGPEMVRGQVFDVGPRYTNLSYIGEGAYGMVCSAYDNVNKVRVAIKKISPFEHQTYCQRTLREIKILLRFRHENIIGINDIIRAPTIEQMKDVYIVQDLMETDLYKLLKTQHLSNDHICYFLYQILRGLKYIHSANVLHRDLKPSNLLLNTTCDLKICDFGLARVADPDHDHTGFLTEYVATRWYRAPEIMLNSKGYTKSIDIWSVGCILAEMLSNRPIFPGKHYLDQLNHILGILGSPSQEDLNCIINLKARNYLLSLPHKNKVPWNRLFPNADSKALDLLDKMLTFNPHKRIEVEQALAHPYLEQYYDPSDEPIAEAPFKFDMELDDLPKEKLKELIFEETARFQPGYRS
Chain of Tyrosine-protein kinase Lck (P06239 2-509 limits assumed): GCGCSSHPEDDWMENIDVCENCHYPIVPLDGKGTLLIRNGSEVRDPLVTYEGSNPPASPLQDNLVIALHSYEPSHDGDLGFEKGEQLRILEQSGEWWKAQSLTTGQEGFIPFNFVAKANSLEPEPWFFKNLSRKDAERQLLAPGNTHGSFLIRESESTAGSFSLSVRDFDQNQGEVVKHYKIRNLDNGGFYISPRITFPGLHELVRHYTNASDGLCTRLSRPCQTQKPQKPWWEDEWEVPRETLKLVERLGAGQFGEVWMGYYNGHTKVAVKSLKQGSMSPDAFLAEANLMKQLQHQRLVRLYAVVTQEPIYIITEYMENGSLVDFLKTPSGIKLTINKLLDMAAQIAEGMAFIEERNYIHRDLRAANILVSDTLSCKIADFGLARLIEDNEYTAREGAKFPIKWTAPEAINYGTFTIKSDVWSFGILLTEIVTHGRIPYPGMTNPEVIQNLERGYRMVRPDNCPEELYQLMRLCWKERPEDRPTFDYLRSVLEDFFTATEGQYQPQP
Chain of Insulin receptor (Homo sapiens) (P06213 28-758 limits assumed): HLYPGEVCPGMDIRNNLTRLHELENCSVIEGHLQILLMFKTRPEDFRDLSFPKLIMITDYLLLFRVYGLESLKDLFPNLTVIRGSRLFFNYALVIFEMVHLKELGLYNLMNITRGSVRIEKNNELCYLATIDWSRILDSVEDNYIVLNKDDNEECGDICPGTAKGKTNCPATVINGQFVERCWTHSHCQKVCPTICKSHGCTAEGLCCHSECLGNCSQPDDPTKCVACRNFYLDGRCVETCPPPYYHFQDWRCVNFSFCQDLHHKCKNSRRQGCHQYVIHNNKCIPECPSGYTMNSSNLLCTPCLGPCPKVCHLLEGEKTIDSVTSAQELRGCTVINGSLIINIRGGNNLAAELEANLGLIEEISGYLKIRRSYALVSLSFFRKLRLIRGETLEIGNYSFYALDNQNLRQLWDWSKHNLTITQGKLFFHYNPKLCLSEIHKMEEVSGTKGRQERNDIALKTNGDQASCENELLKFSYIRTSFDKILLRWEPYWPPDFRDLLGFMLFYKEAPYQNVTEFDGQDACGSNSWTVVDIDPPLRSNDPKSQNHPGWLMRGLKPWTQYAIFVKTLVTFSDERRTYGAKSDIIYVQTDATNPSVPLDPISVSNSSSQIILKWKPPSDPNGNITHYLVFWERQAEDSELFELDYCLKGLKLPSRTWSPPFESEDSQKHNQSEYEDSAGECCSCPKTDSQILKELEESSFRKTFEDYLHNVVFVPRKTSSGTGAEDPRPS
Chain of Insulin receptor (Homo sapiens) (P06213 763-1382 limits assumed): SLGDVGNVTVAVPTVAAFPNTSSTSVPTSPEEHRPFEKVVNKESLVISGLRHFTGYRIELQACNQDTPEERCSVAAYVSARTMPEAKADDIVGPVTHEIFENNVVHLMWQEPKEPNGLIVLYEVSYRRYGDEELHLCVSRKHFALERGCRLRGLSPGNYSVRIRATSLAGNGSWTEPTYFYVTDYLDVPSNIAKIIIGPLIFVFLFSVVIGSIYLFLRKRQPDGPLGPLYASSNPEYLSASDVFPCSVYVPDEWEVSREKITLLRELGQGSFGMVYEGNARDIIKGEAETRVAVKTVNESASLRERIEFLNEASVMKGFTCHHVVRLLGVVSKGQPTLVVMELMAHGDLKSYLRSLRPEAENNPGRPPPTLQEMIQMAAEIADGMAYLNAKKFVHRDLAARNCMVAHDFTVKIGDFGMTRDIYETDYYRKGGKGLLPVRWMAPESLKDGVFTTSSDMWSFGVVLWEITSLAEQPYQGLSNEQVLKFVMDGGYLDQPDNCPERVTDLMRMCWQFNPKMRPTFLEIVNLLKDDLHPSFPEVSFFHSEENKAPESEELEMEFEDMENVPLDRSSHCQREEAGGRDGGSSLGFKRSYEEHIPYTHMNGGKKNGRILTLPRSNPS
Chain of MAP kinase-activated protein kinase 2 (P49137 whole entry, looked up): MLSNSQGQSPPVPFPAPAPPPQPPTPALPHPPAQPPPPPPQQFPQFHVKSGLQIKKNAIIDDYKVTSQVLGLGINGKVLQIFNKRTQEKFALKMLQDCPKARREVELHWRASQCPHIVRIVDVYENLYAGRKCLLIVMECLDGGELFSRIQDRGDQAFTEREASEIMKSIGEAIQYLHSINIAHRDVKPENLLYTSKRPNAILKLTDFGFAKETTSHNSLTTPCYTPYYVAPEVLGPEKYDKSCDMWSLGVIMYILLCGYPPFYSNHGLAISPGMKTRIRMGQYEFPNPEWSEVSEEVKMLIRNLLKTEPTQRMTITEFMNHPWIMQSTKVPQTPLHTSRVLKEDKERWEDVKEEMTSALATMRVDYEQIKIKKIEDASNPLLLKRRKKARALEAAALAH
Chain of Mitogen-activated protein kinase 3 (Homo sapiens) (P27361 whole entry): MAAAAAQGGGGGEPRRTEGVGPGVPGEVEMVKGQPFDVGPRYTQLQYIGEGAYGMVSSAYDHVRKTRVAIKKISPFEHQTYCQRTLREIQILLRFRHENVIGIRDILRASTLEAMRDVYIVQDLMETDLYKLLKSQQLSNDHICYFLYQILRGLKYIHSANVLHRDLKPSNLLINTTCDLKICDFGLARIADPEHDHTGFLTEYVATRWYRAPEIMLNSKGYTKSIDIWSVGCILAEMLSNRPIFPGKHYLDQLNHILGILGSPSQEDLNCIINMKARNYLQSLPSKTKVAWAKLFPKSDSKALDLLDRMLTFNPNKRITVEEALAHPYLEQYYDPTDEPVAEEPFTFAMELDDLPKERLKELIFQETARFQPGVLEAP

As for `COc1cccc(-c2cc3c(c(N)nn3C)c(=O)[nH]2)c1`, the inhibition in assay [1] is 31%; in [2], 47%; in assay [3], 22%; in [4] it was 1%; in [5], 22%; in assay [6], 6%. Moreover, the inhibition in [7] amounted to 61%; in [8], 17%; in assay [9], 26%; in [10] it was 19%; in assay [11] it was 23%; in assay [12] it was 6%. In addition, the inhibition was -5% in assay [13], 6% in assay [14], 22% in [15] and 27% in [16].

On to `Nc1n[nH]c2cc(-c3ccc(N4CCOCC4)cc3)[nH]c(=O)c12`, for which the inhibition in assay [1] was 38%; in [2], 55%; in assay [3], -3%; in [4], 7%; in assay [5] it was 44%; in assay [6] it was 11%. Also, the inhibition in assay [7] came out at 41%; in [8], 51%; in assay [9] it was 63%; in [10], 9%; in [11], 62%; in [12], 6%. In addition, the inhibition in assay [13] was -1%; in assay [14] it was -2%; in [15], 16%; in assay [16] it was 29%.

For the compound `COc1ccc(S(=O)(=O)Nc2nn(C)c3cc(C)[nH]c(=O)c23)c(OC)c1`, the inhibition was 6% in [1]; 2% in assay [2]; 1% in [3]; 6% in assay [4]; -1% in assay [5]; 1% in assay [6]. Moreover, the inhibition in [7] was 0%; in assay [8] it was -9%; in assay [9], -1%; in assay [10] it was 4%; in assay [11], 3%; in [12], 2%. The inhibition in assay [13] was 10%; in assay [14], 21%; in assay [15] it was -2%; in assay [16] it was 0%.

Regarding `COc1ccc(-c2cc3c(c(N)nn3C)c(=O)[nH]2)cc1`, the inhibition in assay [1] was 16%; in assay [2] it was 51%; in assay [3], 16%; in assay [4], -8%; in assay [5], 46%; in assay [6], 16%. For the same compound, the inhibition was 81% in assay [7]; 33% in assay [8]; 49% in assay [9]; 28% in assay [10]; 56% in assay [11]; 5% in assay [12]. The inhibition in assay [13] is 9%; in [14], -3%; in assay [15], 18%; in assay [16], 36%.

Consider `Nc1c2c(=O)[nH]c(-c3ccccn3)cc2nn1-c1ccccc1`, for which the inhibition in [1] worked out at 3%; in [2], 4%; in assay [3] it was 6%; in [4], 8%; in assay [5], 91%; in assay [6], 2%. In addition, the inhibition in assay [7] turned out to be 11%; in assay [8], 30%; in assay [9] it was 97%; in assay [10], 4%; in assay [11], 96%; in [12], 4%. For the same compound, the inhibition worked out at 4% in assay [13], 3% in assay [14], 6% in [15] and 7% in assay [16].

Regarding `CC(=O)Nc1nn(C)c2cc(-c3ccc(N4CCN(C)CC4)cc3)[nH]c(=O)c12`, the inhibition in assay [1] was 3%; in [2] it was 5%; in assay [3], 4%; in assay [4], -1%; in assay [5] it was 10%; in assay [6] it was 6%. Moreover, the inhibition was -3% in [7]; 15% in [8]; 8% in [9]; 3% in [10]; 15% in [11]; 2% in assay [12]. For the same compound, the inhibition turned out to be 4% in [13], 6% in [14], 16% in assay [15] and 16% in assay [16].

In the case of `Nc1c2c(=O)[nH]c(-c3ccccc3)cc2nn1-c1ccccn1`, the inhibition in assay [1] was 18%; in [2], 6%; in assay [3] it was 0%; in assay [4], 0%; in [5], 15%; in assay [6], -1%. The inhibition stood at 41% in [7]; 37% in assay [8]; 40% in [9]; 2% in [10]; 41% in assay [11]; 5% in assay [12]. The inhibition in [13] is 10%; in [14] it was -3%; in [15] it was 5%; in assay [16], 2%.

For `COc1ccc(-c2c(C)[nH]c(=O)c3c(N)nn(C)c23)cc1`, the inhibition in assay [1] stood at 18%; in assay [2], 24%; in assay [3], 7%; in assay [4], 25%; in [5] it was 11%; in assay [6], 13%. The inhibition is 58% in assay [7]; 31% in assay [8]; 19% in assay [9]; 13% in assay [10]; 20% in assay [11]; 2% in [12]. Besides, the inhibition in assay [13] came to 13%; in [14], 10%; in assay [15], 18%; in assay [16] it was 11%.
